Assay results taken from ChEMBL document CHEMBL1287707, “Virtual screening against nuclear factor κB (NF-κB) of a focus library: Identification of bioactive furocoumarin derivatives inhibiting NF-κB dependent biological functions involved in cystic fibrosis” (Bioorg Med Chem, 2010).
Active and inactive are the calls of the source. No cut-off for these calls is given here.

How the values were obtained:
[1] = molecular target: T1, Nuclear factor NF-kappa-B p105 subunit (Homo sapiens, UniProt P19838); experiment: Inhibition of NF-KB p50 subunit/DNA interaction after 20 mins by EMSA
T1 sequence (P19838 whole entry): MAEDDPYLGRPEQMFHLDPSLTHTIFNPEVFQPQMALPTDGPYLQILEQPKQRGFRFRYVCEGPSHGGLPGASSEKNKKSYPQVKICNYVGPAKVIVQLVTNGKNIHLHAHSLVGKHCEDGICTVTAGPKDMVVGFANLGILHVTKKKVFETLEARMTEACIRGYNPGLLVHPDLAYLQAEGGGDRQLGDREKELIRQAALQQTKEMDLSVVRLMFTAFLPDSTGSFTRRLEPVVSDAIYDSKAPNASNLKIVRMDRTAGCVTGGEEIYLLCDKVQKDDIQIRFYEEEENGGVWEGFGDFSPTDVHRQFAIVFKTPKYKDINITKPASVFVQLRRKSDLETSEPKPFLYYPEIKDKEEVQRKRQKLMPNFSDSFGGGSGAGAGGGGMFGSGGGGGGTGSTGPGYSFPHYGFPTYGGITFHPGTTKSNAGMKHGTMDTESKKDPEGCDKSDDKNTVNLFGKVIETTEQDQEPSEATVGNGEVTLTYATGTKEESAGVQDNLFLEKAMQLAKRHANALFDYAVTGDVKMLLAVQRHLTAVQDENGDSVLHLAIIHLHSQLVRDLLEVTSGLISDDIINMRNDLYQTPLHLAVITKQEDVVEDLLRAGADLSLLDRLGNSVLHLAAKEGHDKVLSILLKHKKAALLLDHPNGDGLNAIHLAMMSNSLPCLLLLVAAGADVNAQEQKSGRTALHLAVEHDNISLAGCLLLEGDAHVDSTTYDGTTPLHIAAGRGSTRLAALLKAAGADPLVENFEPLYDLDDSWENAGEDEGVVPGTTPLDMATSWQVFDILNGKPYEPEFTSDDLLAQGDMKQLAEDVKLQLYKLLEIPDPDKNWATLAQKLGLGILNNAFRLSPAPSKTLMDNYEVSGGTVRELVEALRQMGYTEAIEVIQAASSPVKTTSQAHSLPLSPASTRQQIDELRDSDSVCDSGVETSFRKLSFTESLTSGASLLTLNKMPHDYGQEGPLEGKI
Summary of the method: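 Recombinant human NF-κB p50 (10 ng) was preincubated 20 min at room temperature with varied compound concentrations in buffer TF with 5% glycerol and 1 mM DTT. 0.25 ng 32P-labelled double-stranded NF-κB site oligo was added for a further 20 min. Complexes were resolved on 6% PAGE in 0.25X TBE and detected by autoradiography. IC50 is the concentration giving 50% inhibition of binding.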

IB3-1 = experiment: Antiinflammatory activity in Pseudomonas aeruginosa PAO1 infected human IB3-1 cells assessed as inhibition of IL8 gene expression at 10 uM after 4 hrs by RT-PCR analysis; type: functional, cell-based
Summary of the method: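 IB3-1 CF bronchial cells (ΔF508/W1282X) were grown in LHC-8 with 5% FBS, seeded at 200,000 cells/cm2, and serum-starved 18 h. Cells were then preincubated overnight with compound at 10 µM and infected with PAO1 at 30–100 CFU/cell for 4 h at 37 °C. Total RNA was reverse-transcribed and IL-8 mRNA quantified by RT-qPCR.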

Row | Structure (SMILES) | IC50 [1] [µM] | Activity (IB3-1)
1 | O=c1cc(-c2ccccc2)c2cc3c(-c4ccc5c(c4)OCO5)coc3cc2o1 | 20 | –
2 | COCCNc1oc2c(c1-c1cc(OC)c(OC)c(OC)c1)c(=O)oc1c(C)cccc12 | 40 | Active
3 | O=C(O)c1ccc(COc2cc(O)cc3oc(=O)c4c(c23)CCC4)cc1 | 5000 | –
4 | O=c1ccc2ccc3occc3c2o1 [ANGELICIN] | 2500 | –
5 | O=c1c(Br)cc2c(-c3ccccc3S(=O)(=O)O)c3cc(Br)c(O)c(O)c3oc-2c1O [BROMOPYROGALLOL RED] | 30 | –
6 | O=C(O)/C=C/c1ccccc1O [O-COUMARIC ACID] | 50 | –
7 | O=c1ccc2c(-c3ccccc3S(=O)(=O)O)c3ccc(O)c(O)c3oc-2c1O [PYROGALLOL RED] | 10 | –

The next lines start with results.

Row | IC50 [1] [µM] | Structure (SMILES) | Activity (IB3-1)
8 | 60 | COc1ccc(C(=O)c2oc3ccc4c(C)cc(=O)oc4c3c2-c2ccccc2)cc1 | Active
9 | 200 | Cc1cc(=O)oc2cc(O)ccc12 [HYMECROMONE] | –
10 | 3000 | O=c1ccc2cc3ccoc3cc2o1 [PSORALEN] | –
